Experimental data as given in ChEMBL document CHEMBL1147971, “Evaluation of N-(phenylmethyl)-4-[5-(phenylmethyl)-4,5,6,7-tetrahydro-1H-imidazo[4,5-c]pyridin-4-yl]benzamide inhibitors of Mycobacterium tuberculosis growth” (Bioorg Med Chem Lett, 2007).
In brackets after ≈: the same amount, converted by molar mass. Activity calls are given as the source filed them. No cut-off for these calls is given here.

Experiments:
[1] = test system: Mycobacterium tuberculosis; test: Antibacterial activity against Mycobacterium tuberculosis; assay type: functional
Summary of the method: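 M. tuberculosis broth cultures grown in 96-well microtitre plates with drug. Growth read indirectly by metabolic reduction of fluorescent Alamar blue. MIC taken as the minimum drug concentration giving 50% inhibition of growth.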

[2] = Permeability across artificial cell membrane; assay type: ADME; details: for Papp: not told, read-out: permeability
Summary of the method: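 High-throughput artificial membrane assay measuring passive diffusion of compound across a phospholipid monolayer.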

[3] = Cytotoxicity against HEPG2 cells; assay type: cell-based; details: human; for cytotoxicity: read-out: Inhibition; for CC50: read-out: TC50 (the source's name)
Staphylococcus aureus = test: Antibacterial activity against Staphylococcus aureus ATCC 29213; assay type: functional, organism-based
[4] = Mycobacterium tuberculosis, read-out: MIC

SMILES | MIC [1, 4] [µM] | cytotoxicity [3] [%] | CC50 [3] [µM] | further results
COc1ccc(CNC(=O)c2ccc(C3c4nc[nH]c4CCN3Cc3cccc(Cl)c3Cl)cc2)cc1 (stereo in doubt; 9b) | – | – | – | MIC [1]: 63 µM (≈ 32.9 µg/mL); permeability [2]: 8 ×10⁻⁶ cm/s
O=C(NCc1ccccc1)c1ccc(C2c3nc[nH]c3CCN2Cc2cccc(Cl)c2)cc1 (configuration not stated) | 32 (≈ 14.6 µg/mL) | – | – | –
O=C(NCc1ccccc1)c1ccc(C2c3nc[nH]c3CCN2c2ccc3ccccc3c2)cc1 (configuration not stated) | 16 (≈ 7.34 µg/mL) | > 20 | > 13.2 | –
COc1ccc(CNC(=O)c2ccc(C3c4nc[nH]c4CCN3Cc3cccc(Cl)c3)cc2)cc1 (stereo in doubt; 9d) | 63 (≈ 30.7 µg/mL) | – | – | Papp [2]: 21 ×10⁻⁶ cm/s
COc1ccc(CNC(=O)c2ccc(C3c4nc[nH]c4CCN3Cc3cccc(Cl)c3)cc2)cc1 (stereo in doubt; 8f) | – | 25 | > 12.8 | –
COc1ccc(CNC(=O)c2ccc(C3c4nc[nH]c4CCN3c3ccc4ccccc4c3)cc2)cc1 (configuration not stated) | 32 (≈ 15.6 µg/mL) | 25 | > 12.4 | –
COc1ccc(CNC(=O)c2ccc(C3c4nc[nH]c4CCN3Cc3cccc(Cl)c3)cc2)cc1 (stereo in doubt; 9c) | – | – | – | MIC [1]: 32 µM (≈ 15.6 µg/mL); permeability [2]: 21 ×10⁻⁶ cm/s
COc1ccc(CNC(=O)c2ccc(C3c4nc[nH]c4CCN3Cc3cccc(Cl)c3Cl)cc2)cc1 (stereo in doubt; 9a) | – | – | – | Papp [2]: 8 ×10⁻⁶ cm/s
COc1ccc(CNC(=O)c2ccc(C3c4nc[nH]c4CCN3Cc3cccc(Cl)c3Cl)cc2)cc1 (stereo in doubt; 8e) | 32 (≈ 16.7 µg/mL) | – | – | –
O=C(NCc1ccccc1)c1ccc(C2c3nc[nH]c3CCN2Cc2cccc(Cl)c2Cl)cc1 (configuration not stated) | 32 (≈ 15.7 µg/mL) | – | – | –
COc1ccc(CNC(=O)c2ccc(C3c4nc[nH]c4CCN3Cc3cc(OC)c(OC)cc3OC)cc2)cc1 (configuration not stated) | 63 (≈ 34.2 µg/mL) | 20 | > 11.5 | Activity (Staphylococcus aureus): Active
